In series [1] the test system is COLO 205. The series is described as follows: Cytotoxicity against human COLO205 cells. It counts as functional, cell-based. The gist of the method:
(§1)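 MCF7 breast and COLO205 colon carcinoma cells were cultured in RPMI1640 with 10% FBS at 37 °C in humidified 5% CO2-95% air. Cytotoxicity was read as IC50 in µg/mL.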

Series [2] concerns KB. In words: Cytotoxicity against human KB cells. The format is functional, cell-based. The gist of the method:
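KB human epidermoid carcinoma cells were grown in DMEM with 10% FBS at 37 °C under humidified 5% CO2. Cytotoxicity was given as IC50 in µg/mL.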

For series [3], the system named is K562. In words: Cytotoxicity against multidrug-resistant human K562 cells. The conditions noted are these: in the assay text read “human K562 cells” for “multidrug-resistant human K562 cells”. It counts as functional, cell-based. The gist of the method: (§2)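 K562/Adr cells, a doxorubicin-resistant leukemia line, were grown in RPMI1640 with 10% FBS and 0.5 µM doxorubicin at 37 °C under humidified 5% CO2. Cytotoxicity was expressed as IC50 in µg/mL.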

Series [4] can be described thus: Cytotoxicity against doxorubicin-resistant human K562/Adr cells. The format is functional, cell-based. The gist of the method: as §2
The test system of series [5] is MCF7. The series is described as follows: Cytotoxicity against human MCF7 cells. The format is functional, cell-based. The gist of the method: as §1
A short description of series [6]: Cytotoxicity against multidrug-resistant human KB-C2 cells. It counts as functional, cell-based. The gist of the method:
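KB-C2, a multidrug-resistant KB subline, was maintained in DMEM with 10% FBS and 5 µM colchicine at 37 °C under humidified 5% CO2. Cytotoxicity was reported as IC50 in µg/mL.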

Series [7] can be described thus: Cytotoxicity against multidrug-resistant human KB-C2 cells in presence of 2.5 uM colchicine. The format is functional, cell-based. The gist of the method: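 KB-C2 cells were kept in DMEM with 10% FBS and 5 µM colchicine, then tested for cytotoxicity with 2.5 µM colchicine added during exposure to samples. IC50 was given in µg/mL.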
Series [8] has as its target ATP-dependent translocase ABCB1 (Homo sapiens, UniProt P08183). In words: Effect on P-glycoprotein expressed in KB-C2 cells assessed as increase in accumulation of rhodamine 123 at 50 uM. It counts as cell-based. The conditions noted are these: kb-c2, 50 µM. An outline of the steps: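 For P-gp substrate accumulation, KB-C2 cells were incubated 2 h with 20 µM rhodamine 123 plus sample, then washed and lysed in 0.1% Triton X-100 in PBS. Retained fluorescence was measured and accumulation expressed as a percentage increase.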

SMILES strings stand for the structures. ≈ marks a conversion by molar mass, not a printed value.

Sequence of ATP-dependent translocase ABCB1 (P08183 whole entry): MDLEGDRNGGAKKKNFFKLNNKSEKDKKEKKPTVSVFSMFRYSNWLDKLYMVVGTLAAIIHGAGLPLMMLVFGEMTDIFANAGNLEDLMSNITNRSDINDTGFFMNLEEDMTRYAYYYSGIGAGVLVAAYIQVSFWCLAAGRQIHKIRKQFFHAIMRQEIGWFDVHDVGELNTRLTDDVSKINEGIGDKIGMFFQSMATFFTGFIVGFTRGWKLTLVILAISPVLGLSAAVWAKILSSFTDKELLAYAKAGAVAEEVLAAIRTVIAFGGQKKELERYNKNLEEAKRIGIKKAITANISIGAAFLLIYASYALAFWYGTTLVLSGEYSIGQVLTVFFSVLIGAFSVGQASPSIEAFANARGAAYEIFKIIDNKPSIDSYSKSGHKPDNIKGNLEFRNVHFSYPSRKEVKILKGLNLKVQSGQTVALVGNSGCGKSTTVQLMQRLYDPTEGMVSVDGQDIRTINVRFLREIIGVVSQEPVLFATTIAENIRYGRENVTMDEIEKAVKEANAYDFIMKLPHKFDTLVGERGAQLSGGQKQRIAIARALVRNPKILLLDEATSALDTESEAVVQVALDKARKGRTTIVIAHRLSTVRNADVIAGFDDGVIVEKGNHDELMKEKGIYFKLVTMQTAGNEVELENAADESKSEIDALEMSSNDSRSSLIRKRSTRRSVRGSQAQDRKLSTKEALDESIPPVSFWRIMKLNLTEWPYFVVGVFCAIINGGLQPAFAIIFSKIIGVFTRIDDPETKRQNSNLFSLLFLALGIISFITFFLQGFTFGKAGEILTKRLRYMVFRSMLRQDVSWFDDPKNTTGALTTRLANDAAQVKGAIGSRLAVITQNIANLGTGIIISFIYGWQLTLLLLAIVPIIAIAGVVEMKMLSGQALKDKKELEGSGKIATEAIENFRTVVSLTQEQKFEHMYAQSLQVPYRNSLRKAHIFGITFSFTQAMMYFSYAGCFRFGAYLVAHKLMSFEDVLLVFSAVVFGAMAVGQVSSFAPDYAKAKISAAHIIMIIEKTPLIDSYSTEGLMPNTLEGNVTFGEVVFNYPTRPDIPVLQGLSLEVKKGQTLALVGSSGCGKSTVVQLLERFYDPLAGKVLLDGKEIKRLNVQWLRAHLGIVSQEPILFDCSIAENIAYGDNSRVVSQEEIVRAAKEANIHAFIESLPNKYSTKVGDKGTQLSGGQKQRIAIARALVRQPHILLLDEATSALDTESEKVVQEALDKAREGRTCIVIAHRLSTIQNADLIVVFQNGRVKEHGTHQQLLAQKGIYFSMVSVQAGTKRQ

By IC50 is commonly meant the point on the concentration scale where inhibition reaches its midpoint. On to `C=C1[C@@H](OC(=O)C(C)CC)C=C[C@@]2(C)CC[C@@H]3[C@@H](OC(=O)[C@@H]3C)[C@H]12` (some centres not stated), for which the IC50 in series [1], in series [2], in series [3], in series [4], in series [5] and in series [6] was greater than 100 µg/mL throughout.
`C=C1C=C[C@@H](OC(=O)/C(C)=C/C)[C@@]2(C)CC[C@@H]3[C@@H](OC(=O)[C@]3(C)O)[C@H]12`: the IC50 in series [1], in series [2], in series [3], in series [4], in series [5] and in series [6] was greater than 100 µg/mL each time.
In the case of `C=C1[C@H]2O[C@H]2[C@@H](OC(=O)/C(C)=C/C)[C@@]2(C)CC[C@@H]3[C@@H](OC(=O)[C@@]3(O)COC(=O)/C(C)=C\C)[C@H]12`, the half-maximal inhibitory concentration (IC50) in series [1] is greater than 100 µg/mL; in series [2], 91.4 µg/mL (≈ 198 µM); in series [3], greater than 100 µg/mL; in series [4], greater than 100 µg/mL; in series [5], greater than 100 µg/mL; in series [6], 98 µg/mL (≈ 213 µM). In series [7], the IC50 turned out to be 48.3 µg/mL. Moreover, the Activity in series [8] came out at 169%.
Take `C/C=C(\C)C(=O)O[C@H]1C[C@](C)(O)C2CC=C(C)[C@H]2[C@@H]2OC(=O)[C@H](C)[C@@H]21` (some centres not stated): the IC50 in series [1], in series [2], in series [3], in series [4], in series [5] and in series [6] was greater than 100 µg/mL throughout. Moreover, the IC50 in series [7] was 25.4 µg/mL. The Activity in series [8] is reported as 114%.
Turning to `C=C1C(=O)O[C@@H]2[C@H]1CC[C@]1(C)[C@H](OC(=O)/C(C)=C/C)C=CC(=C)[C@@H]21` [DEHYDROOOPODIN], the IC50 in series [2] is 46.1 µg/mL (≈ 140 µM); in series [3], 36.8 µg/mL (≈ 112 µM); in series [4], greater than 100 µg/mL; in series [6], 56.9 µg/mL (≈ 173 µM); in series [7], 55.8 µg/mL.
For the compound `COc1cccc2c1C(=O)c1c(O)c3c(c(O)c1C2=O)C[C@@](O)(C(=O)CO)C[C@@H]3O[C@H]1C[C@H](N)[C@H](O)[C@H](C)O1` [DOXORUBICIN], the IC50 is 0.22 µg/mL (≈ 0.405 µM) in series [2], 0.45 µg/mL (≈ 0.828 µM) in series [3], 15.3 µg/mL (≈ 28.1 µM) in series [4] and greater than 100 µg/mL in series [6].
For `C=C1C=C[C@@H](OC(=O)/C(C)=C/C)[C@@]2(C)CC[C@@H]3[C@@H](OC(=O)[C@@H]3C)[C@H]12` [OOPODIN], the IC50 in series [2] is 34.7 µg/mL (≈ 105 µM); in series [3] it was 35.1 µg/mL (≈ 106 µM); in series [4], 25.4 µg/mL (≈ 76.9 µM); in series [6], 24.7 µg/mL (≈ 74.8 µM); in series [7], 13.8 µg/mL.

The record behind these values is ChEMBL document CHEMBL1141440, “Sesquiterpene lactones from the roots of Ferula varia and their cytotoxic activity” (J Nat Prod, 2007).
